{
  "source": "ChEMBL document CHEMBL4402601",
  "about": "“Discovery of a Silicon-Containing Pan-Genotype Hepatitis C Virus NS5A Inhibitor” (J Med Chem, 2020)",
  "key": {"Hepatitis C virus [1]": {"system": "Hepatitis C virus", "assay": "Antiviral activity against Hepatitis C virus subtype 3a subgenomic replicon expressing NS5A infected in human HuH7 cells assessed as reduction in viral replication incubated for 3 days by luciferase reporter gene assay", "assay_type": "functional, organism-based, Hepacivirus hominis", "settings": "Huh-7, 72 h", "procedure,_shortened": "(§1)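 HCV replicon cell assay; inhibition of replication read as decrease in luciferase signal. Percent inhibition computed at each compound concentration; EC50 (pM) from nonlinear regression fit to a 4-parameter logistic equation. Values are means of triplicate wells, with each experiment run at least twice.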"}, "Hepatitis C virus [2]": {"system": "Hepatitis C virus", "assay": "Antiviral activity against Hepatitis C virus subtype 6a subgenomic replicon expressing NS5A infected in human HuH7 cells assessed as reduction in viral replication incubated for 3 days by luciferase reporter gene assay", "assay_type": "functional, organism-based, Hepacivirus hominis", "settings": "Huh-7, 72 h", "procedure,_shortened": "as §1"}, "Hepatitis C virus [3]": {"system": "Hepatitis C virus", "assay": "Antiviral activity against Hepatitis C virus subtype 2a subgenomic replicon expressing NS5A infected in human HuH7 cells assessed as reduction in viral replication incubated for 3 days by luciferase reporter gene assay", "assay_type": "functional, organism-based, Hepacivirus hominis", "settings": "Huh-7, 72 h"}, "Hepatitis C virus [4]": {"system": "Hepatitis C virus", "assay": "Resistance index, ratio of EC50 for Hepatitis C virus subtype 1a H77 subgenomic replicon expressing NS5A L31V mutant infected in human HuH7 cells to EC50 for Hepatitis C virus subtype 1a H77 subgenomic replicon expressing NS5A infected in human HuH7 cells", "assay_type": "functional, Hepacivirus hominis"}, "Hepatitis C virus [5]": {"system": "Hepatitis C virus", "assay": "Resistance index, ratio of EC50 for Hepatitis C virus subtype 1a H77 subgenomic replicon expressing NS5A Y93H mutant infected in human HuH7 cells to EC50 for Hepatitis C virus subtype 1a H77 subgenomic replicon expressing NS5A infected in human HuH7 cells", "assay_type": "functional, Hepacivirus hominis"}, "Hepatitis C virus [6]": {"system": "Hepatitis C virus", "assay": "Resistance index, ratio of EC50 for Hepatitis C virus subtype 1a H77 subgenomic replicon expressing NS5A Y93C mutant infected in human HuH7 cells to EC50 for Hepatitis C virus subtype 1a H77 subgenomic replicon expressing NS5A infected in human HuH7 cells", "assay_type": "functional, Hepacivirus hominis"}, "Hepatitis C virus [7]": {"system": "Hepatitis C virus", "assay": "Resistance index, ratio of EC50 for Hepatitis C virus subtype 1b Con1 subgenomic replicon expressing NS5A Y93H mutant infected in human HuH7 cells to EC50 for Hepatitis C virus subtype 1b Con1 subgenomic replicon expressing NS5A infected in human HuH7 cells", "assay_type": "functional, Hepacivirus hominis"}, "Hepatitis C virus [8]": {"system": "Hepatitis C virus", "assay": "Resistance index, ratio of EC50 for Hepatitis C virus subtype 1b Con1 subgenomic replicon expressing NS5A P32L mutant infected in human HuH7 cells to EC50 for Hepatitis C virus subtype 1b Con1 subgenomic replicon expressing NS5A infected in human HuH7 cells", "assay_type": "functional, Hepacivirus hominis"}, "[9]": {"assay": "Drug distribution in rat plasma at 10 mg/kg, po incubated for 3 hrs by UPLC-MS/MS analysis", "assay_type": "ADME, organism-based", "procedure,_shortened": "(§2)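 Oral dosing in mice and rats; compound measured in plasma and liver by UPLC-MS/MS at each time point, n = 3 (mean ± SD). LPR is mean liver concentration divided by mean plasma concentration.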"}, "[10]": {"assay": "Drug distribution in mouse liver at 10 mg/kg, po incubated for 24 hrs by UPLC-MS/MS analysis", "assay_type": "ADME, organism-based", "settings": "read-out: Drug uptake", "procedure,_shortened": "as §2"}, "[11]": {"assay": "Drug distribution in rat liver at 10 mg/kg, po incubated for 8 hrs by UPLC-MS/MS analysis", "assay_type": "ADME, organism-based", "settings": "read-out: Drug uptake", "procedure,_shortened": "as §2"}, "[12]": {"assay": "Ratio of drug distribution in mouse liver to drug distribution in mouse plasma measured after 24 hrs by UPLC-MS/MS analysis", "assay_type": "ADME, cell-free", "procedure,_shortened": "as §2"}, "[13]": {"assay": "Ratio of drug distribution in rat liver to drug distribution in rat plasma measured after 3 hrs by UPLC-MS/MS analysis", "assay_type": "ADME, cell-free", "procedure,_shortened": "as §2"}, "[14]": {"assay": "Toxicity in mouse assessed as reduction in body weight at 300 mg/kg, po administered for 14 days and measured on day 14", "assay_type": "organism-based", "settings": "in vivo, 336 h", "procedure,_shortened": "(§3)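 Mice randomised after acclimation into two groups of 5 males and 5 females. Compound at 300 mg/kg or vehicle alone given once daily by oral gavage for 14 days. Clinical signs observed daily. Body weight and food intake recorded on day 1, then twice weekly. Animals killed after the 14th dose.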"}, "[15]": {"assay": "Toxicity in mouse assessed as increase in cholesterol level at 300 mg/kg, po administered for 14 days and measured on day 14", "assay_type": "organism-based", "settings": "in vivo, 336 h", "procedure,_shortened": "as §3"}},
  "data": [
    {"compound": "COC(=O)N[C@H](C(=O)N1CCC[C@H]1C(=O)Nc1ccc([C@@H]2CC[C@@H](c3ccc(NC(=O)[C@@H]4CCCN4C(=O)[C@@H](NC(=O)OC)[C@@H](C)OC)cc3)N2c2cc(F)c(N3CC[Si](C)(C)CC3)c(F)c2)cc1)[C@@H](C)OC", "values": [
      {"measurement": "EC50", "setting": "Hepatitis C virus [1]", "value": 3, "unit": "pM"},
      {"measurement": "EC50", "setting": "Hepatitis C virus [2]", "value": 0.017, "unit": "nM"},
      {"measurement": "EC50", "setting": "Hepatitis C virus [3]", "value": 0.38, "unit": "pM"},
      {"measurement": "Ratio EC50", "setting": "Hepatitis C virus [4]", "value": 23},
      {"measurement": "Ratio EC50", "setting": "Hepatitis C virus [5]", "value": ">833"},
      {"measurement": "Ratio EC50", "setting": "Hepatitis C virus [6]", "value": ">203"},
      {"measurement": "Ratio EC50", "setting": "Hepatitis C virus [7]", "value": 12.2},
      {"measurement": "Ratio EC50", "setting": "Hepatitis C virus [8]", "value": 1},
      {"measurement": "concentration at 3 h", "setting": "[9]", "value": 45.2, "unit": "ng/mL"},
      {"measurement": "concentration at 24 h", "setting": "[10]", "value": 625, "unit": "ng/g"},
      {"measurement": "concentration at 8 h", "setting": "[11]", "value": 293, "unit": "ng/g"},
      {"measurement": "Kp at 24 h", "setting": "[12]", "value": 17.9},
      {"measurement": "Kp at 3 h", "setting": "[13]", "value": 5.2},
      {"measurement": "Activity", "setting": "[14]", "value": "Non-Toxic"},
      {"measurement": "Activity", "setting": "[15]", "value": "Non-Toxic"}
    ]}
  ]
}
